Reference: ChEMBL document CHEMBL4513216, “Probing the Open Global Health Chemical Diversity Library for Multistage-Active Starting Points for Next-Generation Antimalarials” (ACS Infect Dis, 2020)

Assay: Toxicity liver stage against HepG2, at 10uM
Assay type: cell-based
Parameters: test concentration 10 uM, cell line HepG2-A16-CD81EGFP
Settings: human, HepG2-A16-CD81EGFP cells; read-out: INHIBITION
Method in brief: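 Uninfected HepG2-A16-CD81EGFP cells, 3 × 10^3 per well, 1536-well, plated on prespotted compound at 10 μM final, parasite-free screening media added to match infected plates; puromycin 10 μM positive, DMSO 0.5% negative; run in parallel with 48 h PbLuc assay at 37 °C, 5% CO2; viability by CellTiter-Glo luminescence, normalized to controls.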

Row | SMILES | cytotoxicity at 10 µM [%]
1 | Cc1ccccc1C(C(=O)N(C)CCc1cn[nH]c1)N(C)C (stereo not given) | -5.86
2 | CCN1CC(C(=O)NCCn2cccc2)CCC1=O (stereo not given) | -1.64
3 | CNC(=O)C1CCN(C(=O)CCn2cccn2)CC1 | -3.76
4 | CNc1nc(C)cc(N2CCC(C(=O)O)(n3ccc(C(C)C)n3)CC2)n1 | 1.52
5 | NC(=O)Cn1cc(NC(=O)NCC2CCN(c3ccccc3)C2)cn1 (stereo not given) | 1.95
6 | CS(=O)(=O)NCc1cnc2n1CCN(Cc1ccsc1)CC2 | -7.96
7 | O=C(NCCCO)c1nnsc1-c1ccccc1 | 7.47
8 | CN1CC2(CCN(Cc3ncc[nH]3)CC2)CC1=O | -1.52
9 | CC(C)N(C)Cc1nnc2n1CCCN(C(=O)C1CCCO1)C2 (stereo not given) | 19
10 | O=C(N1CCCO1)[C@@]12CCO[C@@H]1CCN(Cc1ccccc1)C2 | -13.6
11 | CCc1nc(C2CCCN(C(=O)c3cccc4c3ccn4C)C2)no1 (stereo not given) | -14.4
12 | CC(C)n1cc(CN2CCCN(C(=O)c3ccoc3)CC2)cn1 | -3.44
13 | Cc1nccc(C(=O)N2CCCC(c3cc(C(F)(F)F)[nH]n3)C2)n1 (stereo not given) | -4.59
14 | O=C(O)C1CCN(C(=O)CCn2ccc3cc(Br)ccc32)CC1 | 15.5
15 | CN(C)Cc1ccnc(C2CN(CCc3ccccc3)CCO2)n1 (stereo not given) | -16.5
16 | Cc1cc2c(cc1Cl)C=CC1(CCN(CC(=O)NC3CCCC3)CC1)O2 | 17
17 | CCc1csc(C2CCCN(C(=O)c3cnn(CC)c3)C2)n1 (stereo not given) | 4.73
18 | CCc1c(C(=O)N2C[C@@H]3CC[C@H]2CN(c2cnccn2)C3)csc1C | 13.3
19 | O=C(C1CCC2(CCN(c3nncs3)CC2)CO1)N1CCCC1 (stereo not given) | 9.46
20 | Cc1ncc(CN(C)C2CCCN(CCc3ccccc3)C2)n1C (stereo not given) | -4.17
21 | Cc1nc2ccn(C(C)C)c(=O)c2cc1C(=O)O | -43.6
22 | C=C(C)COc1ccccc1CNCCc1c[nH]cn1 | -2.21

Row | SMILES | cytotoxicity at 10 µM [%]
23 | O=c1[nH]c2csnc2c(=O)n1Cc1ccc(Br)cc1 | 5.41
24 | O=C(O)C1CCN(C[C@H]2CC[C@@H](Cc3ccc4c(c3)OCO4)O2)CC1 | -7.48
25 | CCOCc1cncc2c1CCN(C(=O)c1cscn1)C2 | -107
26 | O=S(=O)(CCO)Cc1ccc(OCC(F)(F)F)cc1 | 2.23
27 | O=C(CCc1c(F)cccc1F)NS(=O)(=O)c1ccc2c(c1)OCCO2 | -4.71
28 | COC[C@H]1CC[C@H]2[C@H](CCN2C(=O)c2ccncc2F)O1 | -4.61
29 | NC(c1ccccc1)c1ccc(OC(F)F)cc1 (stereo not given) | 1.79
30 | COc1ccccc1CC(NC(=O)N1CCC[C@@H]1CO)C(C)C (stereo not given in full) | 3.34
31 | CC(C(=O)Nc1cccc(F)c1)N(C)CCN1CCOCC1 (stereo not given) | -9.19
32 | CC(C)Nc1nc2c(cc1C(=O)NCC1CC1)CCN(CC1CC1)CC2 | 46.5
33 | COc1cc(N2C[C@@H]3COC[C@]3(C(=O)NCc3ccccn3)C2)ncn1 | 7.55
34 | CC(C)(C)CC(=O)N1CC[C@@H](CC(=O)O)[C@@H](CCN2CCCCC2)C1 | -1.11
35 | CC(=O)N1CCN(CCNS(=O)(=O)c2ccc(C)c(F)c2)CC1 | -1.84
36 | O=C([C@@H]1CN(Cc2nccs2)C[C@H]2OCC[C@H]21)N1CCOCC1 | -105
37 | CSC(C)CCN1CCC(n2cc(C3CCCCC3)nn2)CC1 (stereo not given) | -1.39
38 | COc1cccc2c3c(c(=O)[nH]c12)CC(C)(C)O3 | -6.1
39 | CC(=O)N(Cc1noc(C)n1)C1CCN(CCOc2ccccc2)C1 (stereo not given) | -2.04
40 | Cc1nc[nH]c1-c1nccn1CCN1CCCC1=O | -6.88
41 | Cc1nc(N)nc(C)c1CC(=O)N1CCCCC1c1cccc(F)c1 (stereo not given) | -2.06
42 | NC(=O)CCOc1nc(-c2ccccc2Cl)no1 | -1.64
43 | CC(C)NC(=O)C(c1ccccc1)N1CCn2c(nnc2C2CC2)C1 (stereo not given) | -3.3
44 | CC(C)Oc1ccc(C(=O)N2CC[C@H](O)[C@@H](n3ccnc3)CC2)cc1 | -12.8

Row | SMILES | cytotoxicity at 10 µM [%]
45 | CN(Cc1cc(C(C)(C)C)n[nH]1)C(=O)c1cn2ccsc2n1 | -12.6
46 | CC(C)N(C)S(=O)(=O)N(C)Cc1ccc2c(c1)OCO2 | -0.0868
47 | O=C(C[S+]([O-])Cc1cccc(Cl)c1)NC1CCCC1 (stereo not given) | 0.808
48 | CCc1cnc(N2CCN(Cc3ccno3)CC2)s1 | -2.54
49 | CCc1nc(C)ncc1C(=O)N1CC(C)CN(C)c2ccccc21 (stereo not given) | 10.7
50 | O=C(NCCN1CCCC1)C1(c2ccc(Cl)cc2)CCOCC1 | -2.16
51 | CCn1cnnc1C1CCN(C(=O)c2cc(OC)ccc2OC)CC1 | -4.2
52 | Cc1noc(C)c1S(=O)(=O)N1CCC(Oc2cnccn2)CC1 | 4.95
53 | Cc1cccc(NC(=O)C2CCc3ccccc3N2)c1 (stereo not given) | -5.92
54 | CC(=O)Nc1nc(C(=O)NCCOc2ccccc2F)cs1 | -6.19
55 | CCn1nc2c(cc1=O)CN(CCOc1ccc(C#N)cc1)CC2 | -3.73
56 | Cc1ccc(N2CCCC(NCc3sccc3C)C2)nn1 (stereo not given) | -3.8
57 | Cc1cccc(CN2CCC3(CC2)NC(=O)C[C@H]3c2cnn(C)c2)n1 | 4.53
58 | O=C(c1nnn(-c2ccccc2Cl)c1-c1ccccn1)N1CCSCC1 | 4.92
59 | Cc1ccc(CN2Cc3nccn3CC(Cn3cccn3)C2)s1 (stereo not given) | -101
60 | Cc1cc(CN(C)C2CCCN(Cc3noc(C4CC4)n3)C2)no1 (stereo not given) | -10.8
61 | Cc1cc(N2CCC(CO)(CC3CCCCO3)CC2)nc2ccccc12 (stereo not given) | 5.51
62 | CCc1ncc2c(n1)CN(C(C)C(=O)Nc1ccc(Cl)cn1)CC2 (stereo not given) | -0.915
63 | Cc1ccc(C)c(S(=O)(=O)CCN2CCCC2Cn2cccn2)c1 (stereo not given) | -8.78
64 | N#Cc1ccc(CNC2CCN(CCc3ccncc3)CC2)cc1 | -5.03
65 | O=C1NCCCCC1NC(=O)C1(Oc2ccc(Cl)cc2)CCNCC1 (stereo not given) | -6.21
66 | COc1nccc(N2CC[C@@H](N3CCN(C)CC3)[C@H](O)C2)c1C#N | -147

Row | SMILES | cytotoxicity at 10 µM [%]
67 | CCn1ccnc1CN1CCCC(CO)(Cc2cccc(OC)c2)C1 (stereo not given) | 3.25
68 | CCC[C@@H]1CN(Cc2c[nH]nc2-c2ccc(OC)cc2)C[C@H]1NC(C)=O | -0.566
69 | CNC(=O)C1(c2cnccn2)CCCN1C(=O)c1c(F)cccc1F (stereo not given) | -24.1
70 | O=C(c1ccccn1)N1CCC(c2nc(O)cc(-c3ccncc3)n2)C1 (stereo not given) | -4.7
71 | O=C1NC(c2ccccc2)=N[C@@]12CC[C@@H]1CN(Cc3cccnc3)C[C@@H]12 | 6.8
72 | CCN(CC)c1ncc(CNC2CCc3nc(C(C)C)nn3C2)s1 (stereo not given) | 4.24
73 | COc1ccc(Cl)cc1NCC(=O)NCCNc1ncccn1 | -9.24
74 | N#Cc1ccc(CN2CCCC3(Cc4ccccc4CNC3=O)C2)cc1 (stereo not given) | 11.8
75 | O=C(NCCNc1ncccn1)C1CC(=O)N(Cc2ccccn2)C1 (stereo not given) | -10.4
76 | Cc1cc2cc(Nc3c(C#N)c(=O)n(C)c(=O)n3C)ccc2[nH]1 | 1.11
77 | COc1cc(CNc2ccccc2Cl)ccc1OCC(=O)O | 6.15
78 | Clc1ccc(C2(NCc3noc(C4CC4)n3)CCOCC2)cc1 | -3.1
79 | Cn1ccnc1CN1CCCC1Cn1cccn1 (stereo not given) | -13.8
80 | CN(C)C(=O)N1C[C@H]2CC[C@@H](C1)N(Cc1nnc(C3CC3)o1)C2 | 0.266
81 | O=C(NC1CC1)[C@@H]1CN(Cc2ccc3c(c2)OCO3)C[C@H]2OCC[C@H]21 | -1.79
82 | c1cnc(-c2nn3c(CN4CCOCC4)nnc3s2)cn1 | 7.74
83 | CS(=O)(=O)N1CCC(C(=O)NC(Cc2ccsc2)c2nccs2)CC1 (stereo not given) | 4.04
84 | Cc1csc(C2(NC(=O)CCNC(=O)C(C)(C)C)CCCC2)n1 | -7.43
85 | COCCn1cc(C(=O)N2CCCC2c2ccc(F)cc2)ccc1=O (stereo not given) | -0.12
86 | CC1c2ncc(CN3CCN(C)CC3)n2CCN1Cc1ccc(F)cc1 (stereo not given) | 2.49
87 | c1ccc(CN2CC[C@@H]3O[C@H](COCc4ccncc4)CC[C@@H]32)nc1 | 3.5
88 | O=C(NC1CCN(c2ncccn2)CC1)c1cc2c(cc1O)CCCC2 | 8

Row | SMILES | cytotoxicity at 10 µM [%]
89 | c1ccc(-c2nc(CN3CCOC(Cn4cccn4)C3)cs2)cc1 (stereo not given) | 8.62
90 | Cc1ccc2cc(CN(C)Cc3ccccn3)c(=O)[nH]c2c1 | 3.08
91 | CCN(CC)CCNC(=O)CCc1c(C)nn(-c2ccccc2Br)c1C | 10.6
92 | c1ccc(-c2cnc(CNC3CCCN(c4cccnn4)C3)o2)cc1 (stereo not given) | 0.993
93 | CN(C)c1cncc(C2CCCN2S(=O)(=O)c2cn(C)cn2)n1 (stereo not given) | -27.1
94 | c1ccc(-c2cc(CNCCCC3CCOC3)c3nnnn3c2)cc1 (stereo not given) | -22.3
95 | CCOCc1nn(CC2CC2)c2c1CN(C(=O)c1ccno1)CC2 | 1.99
96 | CCOc1ccc(NC(C)=O)cc1S(=O)(=O)Nc1nnc(C)s1 | -17.6
97 | Cc1cccc(CNC2CCN(CCc3ccncc3)CC2)c1C | -9.04
98 | O=C1CCC(=O)N1c1nn(Cc2cccc(F)c2)cc1Cl | -6.61
99 | CC(C)N1CCC(CC(=O)N2CCCCC2CCn2cccn2)CC1 (stereo not given) | -3.77
100 | CN(Cc1ccccc1C(F)(F)F)C(C(N)=O)c1ccccc1 (stereo not given) | 13.2
101 | CN1CCCC(c2cncc(C(=O)NCc3ccccc3Cl)n2)C1 (stereo not given) | -2.82
102 | O=C(CN(Cc1cccc(F)c1)CC1CCCO1)N1CCCC1 (stereo not given) | -7.29
103 | Clc1cc(CN2CCCC(Cn3cncn3)C2)c2ncccc2c1 (stereo not given) | 6.64
104 | Cc1noc(C)c1CCC(=O)N1CCN(CCn2cncn2)CC1 | 5.03
105 | CC(C)CC(=O)NCC(O)c1c(F)cccc1F (stereo not given) | -2.24
106 | Cc1ccc(-n2ccnc2)c(C(=O)NCCCN(C)C)c1 | -152
107 | CC(C)N(Cc1ccccn1)C(=O)CCC(=O)c1ccccc1 | 3.33
108 | Cn1ccnc1CNC(=O)CCc1cccc(F)c1 | 0.293
109 | CC(=O)N1CCOC2(CCCN(C(=O)CCN3CCCCC3)C2)C1 (stereo not given) | -2.51
110 | Cc1nc(C)c2c(n1)CCN(Cc1nccn1C)CC2 | -122
